Laboratory results taken from ChEMBL document CHEMBL4732095, “Novel naphthylamide derivatives as dual-target antifungal inhibitors: Design, synthesis and biological evaluation” (Eur J Med Chem, 2021).

Experiments:
Type in all cases: functional
Aspergillus fumigatus = test: Antifungal activity against Aspergillus fumigatus KM8001 assessed as inhibition of microbial growth by NCCLS protocol based method
In short: (§1)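 Broth MIC50 determined following NCCLS guidelines in Sabouraud medium, with fungal suspension in 24-well format. Compound tested at 0.0625, 0.125, 0.5, 1, 2, 4, 8 and 16 μg/mL. Plates cultured statically at 35 °C. MIC50 is the lowest concentration giving 50% growth inhibition. Naftifine and fluconazole served as positive controls.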

Nakaseomyces glabratus = test: Antifungal activity against Candida glabrata ATCC 0001 assessed as inhibition of microbial growth by NCCLS protocol based method; in short: as §1
Candida albicans = test: Antifungal activity against Candida albicans ATCC 10231 assessed as inhibition of microbial growth by NCCLS protocol based method; in short: as §1
Pichia kudriavzevii = test: Antifungal activity against Candida krusei ATCC 6258 assessed as inhibition of microbial growth by NCCLS protocol based method; in short: as §1
Candida tropicalis = test: Antifungal activity against Candida tropicalis ATCC 1369 assessed as inhibition of microbial growth by NCCLS protocol based method; in short: as §1

Compound | MIC50 (Aspergillus fumigatus) [µg/mL] | MIC50 (Nakaseomyces glabratus) [µg/mL] | MIC50 (Candida albicans) [µg/mL] | MIC50 (Pichia kudriavzevii) [µg/mL] | MIC50 (Candida tropicalis) [µg/mL]
CN(CC(=O)NCc1cccnc1)C(=O)c1cccc2ccccc12 | > 16 | 2 | 0.5 | 0.5 | 0.25
CN(CC(=O)Nc1cccnc1)C(=O)c1cccc2ccccc12 | > 16 | 0.25 | 0.25 | 0.5 | 0.25
O=C(NC(Cn1ccnc1)C(=O)NCc1ccncc1)c1cccc2ccccc12 (stereo not given) | 8 | 0.5 | 0.25 | 0.5 | 0.25
CN(CC(=O)Nc1ccncc1)C(=O)c1cccc2ccccc12 | 8 | 0.5 | 0.5 | 0.5 | 1
Cc1ccc(NC(=O)C(Cn2ccnc2)NC(=O)c2ccc3ccccc3c2)cc1 (stereo not given) | 8 | 0.25 | 0.125 | 0.25 | 0.25
O=C(CNC(=O)c1ccc2ccccc2c1)NC(Cn1ccnc1)C(=O)c1ccccc1 (stereo not given) | > 16 | 1 | 0.25 | 0.5 | 0.25
O=C(NC(Cn1ccnc1)C(=O)NC1CCCC1)c1cccc2ccccc12 (stereo not given) | > 16 | 2 | 0.5 | 0.5 | 0.5
CC(NC(=O)c1ccc2ccccc2c1)C(=O)NC(Cn1ccnc1)C(=O)c1ccccc1 (stereo not given) | 8 | 0.5 | 0.25 | 0.25 | 0.125
CC(C)C(NC(=O)c1cccc2ccccc12)C(=O)NC(Cn1ccnc1)C(=O)c1ccccc1 (stereo not given) | > 16 | 0.5 | 0.25 | 1 | 0.5

Further compounds by falling MIC50 (Aspergillus fumigatus), results first:

MIC50 (Aspergillus fumigatus) [µg/mL] | MIC50 (Nakaseomyces glabratus) [µg/mL] | MIC50 (Candida albicans) [µg/mL] | MIC50 (Pichia kudriavzevii) [µg/mL] | MIC50 (Candida tropicalis) [µg/mL] | Compound
8 | 0.25 | 0.125 | 0.25 | 0.25 | CN(CC(=O)NC(Cn1ccnc1)C(=O)c1ccccc1)C(=O)c1ccc2ccccc2c1 (stereo not given)
8 | 0.25 | 0.5 | 0.5 | 0.25 | CN(CC(=O)NC(Cn1ccnc1)C(=O)c1ccccc1)C(=O)c1cccc2ccccc12 (stereo not given)
8 | 0.5 | 0.25 | 1 | 0.25 | CN(CC(=O)Nc1ccncc1)C(=O)c1ccc2ccccc2c1
8 | 0.5 | 0.5 | 1 | 0.25 | O=C(NC(Cn1ccnc1)C(=O)NCc1ccccc1)c1cccc2ccccc12 (stereo not given)
